Experimental data pooled from the literature.
Compare with care: the assays were run in different laboratories.
KIT autoinhibited: Mast/stem cell growth factor receptor Kit, autoinhibited (KIT, Homo sapiens, UniProt P10721)
KIT: Mast/stem cell growth factor receptor Kit (KIT, Homo sapiens, UniProt P10721)
KIT D816H: Mast/stem cell growth factor receptor Kit (KIT, Homo sapiens, UniProt P10721, D816H)

| Structure (SMILES) | target | observed | mode | technique | concentration | quantity | value |
| --- | --- | --- | --- | --- | --- | --- | --- |
| Cc1ccc(C(=O)NCc2ccsc2)cc1C#Cc1cn(C(C)C)c2ncnc(N)c12 | Mast/stem cell growth factor receptor Kit (KIT, Homo sapiens, UniProt P10721, V560G) | enzyme activity | inhibitor |  | 1 µM | activity vs control | 4% |
| O=C(N1CCS(=O)(=O)CC1)N1C[C@H](c2ccc(OC(F)(F)F)cc2)C[C@H](c2nc(C3CC3)no2)C1 | KIT autoinhibited | cell-free assay |  | competition with immobilised ligand | 1 µM | remaining binding | 100% |
| N[C@@H]1CCN(c2nccc(-c3cnn4ncccc34)n2)C1 | Mast/stem cell growth factor receptor Kit (KIT, Homo sapiens, UniProt P10721, L576P) | binding |  |  | 1 µM | remaining binding | 97% |
| O=C(Nc1ccc(Oc2ccc(F)cc2)cc1)N1CCc2ncccc2[C@H]1c1ccc(F)cc1 | KIT | cell-free assay |  | competition with immobilised ligand | 1 µM | remaining binding | 97% |
| Cc1cc(NC(=O)c2cccc3cc(-c4cccc5[nH]nc(N)c45)ccc23)ccc1F | Mast/stem cell growth factor receptor Kit (KIT, Homo sapiens, UniProt P10721, V654A) | enzyme activity | inhibitor |  | 0.1 µM | activity vs control | 63% |
| COc1cc(-c2cc(-c3ccc(N4CCNCC4)cc3)cnc2N)cc(OC)c1OC | Mast/stem cell growth factor receptor Kit (KIT, Homo sapiens, UniProt P10721, D816V) | enzyme activity | inhibitor |  | 1 µM | inhibition | 8% |
| Nc1ncnc2occ(-c3ccc(NC(=O)Nc4cc(C(F)(F)F)ccc4F)cc3)c12 | KIT autoinhibited | cell-free assay | inhibitor |  | 20 µM | remaining signal | 0.05% |
| CCS(=O)(=O)c1cc2cc(C[C@](O)(CC(C)(C)c3ccc(F)cc3C(N)=O)C(F)(F)F)[nH]c2cn1 | KIT D816H | cell-free assay |  | competition with immobilised ligand | 1 µM | remaining binding | 98% |
| CC/C(=N\NC(=O)NCc1cccc(O)c1)c1ccc(O)c(C)c1O | Mast/stem cell growth factor receptor Kit (KIT, Homo sapiens, UniProt P10721, D816Y) | enzyme activity | inhibitor |  | 0.1 µM | inhibition | -0.1% |
| CN(C)c1nccc(-c2cnc3ncccn23)n1 | KIT autoinhibited | binding |  |  | 1 µM | remaining binding | 76% |
| Cc1c[nH]c2nccc(Oc3c(F)cc(Nc4cc(Cl)nc(N)n4)cc3F)c12 | KIT autoinhibited | cell-free assay |  | competition with immobilised ligand | 0.1 µM | remaining binding | 77% |
| F[C@@H]1CCN(c2nccc(-c3cnn4ncccc34)n2)C1 | KIT | binding |  |  | 1 µM | remaining binding | 91% |
| CCCOc1ccc(OC)c(F)c1C(=O)c1ccc(C(=O)N[C@@H]2CNC[C@H]2NC(=O)c2ccc3[nH]ncc3c2)cc1 | KIT | enzyme activity | inhibitor |  | 10 µM | remaining activity | 104% |
| O=C(O)[C@H]1[C@H](Cn2nnc3ccccc3c2=O)CC[C@@H]1C(=O)c1ccc(OCCC2CCOCC2)cc1 | Mast/stem cell growth factor receptor Kit (KIT, Homo sapiens, UniProt P10721, A829P) | cell-free assay |  | competition with immobilised ligand | 1 µM | remaining binding | 84% |
| C[C@H]1CCN(c2nccc(-c3cnn4ncccc34)n2)C1 | KIT D816H | binding |  |  | 1 µM | remaining binding | 84% |
